From PubChem BioAssay AID652046 (Broad Institute, 2013) come the findings set out here.

Each structure is given as a SMILES string. Records with an inconclusive call do not appear. Active and inactive are the calls of the source.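 Rule for the calls: active = fitted curve falls past -35% activity change at a concentration no higher than twice the top tested dose; inconclusive = no clear call, values can overlap the other calls; inactive = the rest, including activity in the opposite direction.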

A short description of test [1]: IL-1beta-stimulated NF-kB eGFP reporter inhibition, dose response, selectivity assay for EBV LMP1 NF-kB inhibitor project, cell-based, dsRed control, flow cytometry, dry powder (AID 652046). To be noted: IL-1beta-stimulated NF-kB eGFP reporter/dsRed, flow cytometry, 16 h. In short, it runs like this: (§1)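 Material – HEK293 NF-κB eGFP reporter cells with dsRed · Reagent – IL-1beta stimulation · Incubation – 16 h compound exposure, 37 °C · Signal – flow cytometry, scatter-gated live cells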
A general note: In flow cytometry, cells or beads pass a laser one at a time.

Test [2] relates to IL-1beta-stimulated NF-kB eGFP reporter/dsRed, flow cytometry, 16 h. Described as above. In short, it runs like this:
as §1

`Cc1cc(C(=O)Nc2ccc3c(c2)C(=O)N(C)[C@@H]2CC[C@H](CC(=O)N[C@@H](C)c4ccccc4)O[C@H]2CO3)no1`: the activity change, negative = inhibition in test [1] (at 21 µM (top of the series)) was 5.36% (inactive).

For the molecule `CN(C)c1ccc2c(c1)[C@@H]1C[C@@H](CC(=O)NCc3ccc4c(c3)OCO4)O[C@@H](CO)[C@@H]1O2`, in test [1] (at 19.5 µM (top of the series)), the activity change, negative = inhibition was -8.36% (inactive).

For `Cc1cc(C(=O)Nc2ccc3c(c2)C(=O)N(C)[C@@H]2CC[C@H](CC(=O)NC4CCCC4)O[C@H]2CO3)no1`, the AC35 in test [2] is 9.72 µM.

For `Cc1cc(C(=O)Nc2ccc3c(c2)C(=O)N(C)[C@@H]2CC[C@H](CC(=O)N[C@H](C)c4ccccc4)O[C@H]2CO3)no1`, in test [2], the AC35 was 15.9 µM.

As to `O=C(C[C@@H]1C[C@H]2c3cc(NS(=O)(=O)c4ccc(F)cc4)ccc3O[C@H]2[C@H](CO)O1)NCc1ccc(Oc2ccccc2)cc1`, the activity change, negative = inhibition in test [1] (at 19.5 µM (top of the series)) was 6.68% (inactive).

For `CCCNC(=O)C[C@H]1CC[C@@H]2[C@H](COc3ccc(NC(=O)c4cc(C)on4)cc3C(=O)N2C)O1`, the activity change, negative = inhibition in test [1] (at 19.5 µM (top of the series)) was 2% (inactive).

`CN1C(=O)c2cc(NC(=O)Nc3ccccc3F)ccc2OC[C@@H]2O[C@@H](CC(=O)NCc3ccc(-c4ccccc4)cc3)CC[C@H]21`: in test [2], the AC35 was 0.14 µM.

`COCCNC(=O)C[C@H]1CC[C@@H]2[C@H](COc3ccc(NC(=O)c4cc(C)on4)cc3C(=O)N2C)O1`: the activity change, negative = inhibition in test [1] (at 19.5 µM (top of the series)) is 1.68% (inactive).

For `CS(=O)(=O)Nc1ccc2c(c1)[C@@H]1C[C@@H](CC(=O)NCc3ccc(Oc4ccccc4)cc3)O[C@@H](CO)[C@@H]1O2`, in test [2], the AC35 is 0.664 µM.

For the molecule `CCNC(=O)C[C@H]1CC[C@@H]2[C@H](COc3ccc(NC(=O)c4cc(C)on4)cc3C(=O)N2C)O1`, in test [1] (at 19.5 µM (top of the series)), the activity change, negative = inhibition is 0.718% (inactive).

Regarding `Nc1ccn([C@@H]2O[C@H](CO)[C@@H](O)C2O)c(=O)n1` (stereo partly drawn), the AC35 in test [2] was 19.1 µM.

For `CN(C)c1ccc2c(c1)[C@@H]1C[C@@H](CC(=O)N3CCc4ccccc4C3)O[C@@H](CO)[C@@H]1O2`, the activity change, negative = inhibition in test [1] (at 19.5 µM (top of the series)) is 4.65% (inactive).

In the case of `Cc1cc(C(=O)Nc2ccc3c(c2)C(=O)N(C)[C@@H]2CC[C@H](CC(=O)NCc4ccc(-c5ccccc5)cc4)O[C@@H]2CO3)no1`, the activity change, negative = inhibition in test [1] (at 21 µM (top of the series)) was 4.6% (inactive).

Consider `COCCNC(=O)C[C@@H]1C[C@H]2c3cc(N(C)C)ccc3O[C@H]2[C@H](CO)O1`, for which the activity change, negative = inhibition in test [1] (at 19.5 µM (top of the series)) was -7.46% (inactive).

Regarding `CN(C)c1ccc2c(c1)[C@@H]1C[C@@H](CC(=O)N3CCOCC3)O[C@@H](CO)[C@@H]1O2`, in test [2], the AC35 is 2.09 µM.

Regarding `CN(C)c1ccc2c(c1)[C@@H]1C[C@@H](CC(=O)NCC3CC3)O[C@@H](CO)[C@@H]1O2`, the activity change, negative = inhibition in test [1] (at 19.5 µM (top of the series)) was -1.79% (inactive).

As to `COc1ccccc1CNC(=O)C[C@@H]1C[C@H]2c3cc(N(C)C)ccc3O[C@H]2[C@H](CO)O1`, the activity change, negative = inhibition in test [1] (at 19.5 µM (top of the series)) was 2.93% (inactive).

With `O=C(Nc1ccc(C(F)(F)F)cc1)Nc1ccc2c(c1)[C@H]1C[C@@H](CC(=O)N3CCc4ccccc4C3)O[C@@H](CO)[C@H]1O2`, in test [2], the AC35 was 12.7 µM.

For the molecule `O=C(C[C@@H]1C[C@H]2c3cc(NC(=O)Nc4ccccc4F)ccc3O[C@H]2[C@H](CO)O1)NCc1ccc(Oc2ccccc2)cc1`, the AC35 in test [2] was 16.3 µM.

On to `CN1C(=O)c2cc(NS(C)(=O)=O)ccc2OC[C@@H]2O[C@@H](CC(=O)NCc3ccc(-c4ccccc4)cc3)CC[C@H]21`, for which the activity change, negative = inhibition in test [1] (at 19.5 µM (top of the series)) is 10.3% (inactive).

Take `Cc1cc(C(=O)Nc2ccc3c(c2)C(=O)N(C)[C@@H]2CC[C@H](CC(=O)NCc4ccc(-c5ccccc5)cc4)O[C@H]2CO3)no1`: the activity change, negative = inhibition in test [1] (at 18 µM (top of the series)) is -15.2% (inactive).

As to `COc1ccccc1[C@]1(C)ON(c2ccccc2C(F)(F)F)C1=O`, in test [2], the AC35 is 10.7 µM.

`CN(C)c1ccc2c(c1)[C@@H]1C[C@@H](CC(=O)NCCc3ccccc3)O[C@@H](CO)[C@@H]1O2`: in test [1] (at 19.5 µM (top of the series)), the activity change, negative = inhibition was -4.63% (inactive).

As for `CNC(=O)C[C@H]1CC[C@@H]2[C@H](COc3ccc(NC(=O)c4cc(C)on4)cc3C(=O)N2C)O1`, in test [1] (at 19.5 µM (top of the series)), the activity change, negative = inhibition was -2.16% (inactive).

`CN(C)c1ccc2c(c1)[C@@H]1C[C@@H](CC(=O)NCc3ccc(Oc4ccccc4)cc3)O[C@@H](CO)[C@@H]1O2`: the activity change, negative = inhibition in test [1] (at 19.5 µM (top of the series)) was 4.75% (inactive).

Regarding `O=C(C[C@@H]1C[C@H]2c3cc(NC(=O)NC4CCCC4)ccc3O[C@H]2[C@H](CO)O1)NCc1ccc(Oc2ccccc2)cc1`, the AC35 in test [2] was 17.1 µM.

On to `CN(C)c1ccc2c(c1)[C@@H]1C[C@@H](CC(=O)NCc3ccccc3F)O[C@@H](CO)[C@@H]1O2`, for which the AC35 in test [2] is 20.8 µM.

For `CN(C)c1ccc2c(c1)[C@@H]1C[C@@H](CC(=O)NCc3cc(F)ccc3F)O[C@@H](CO)[C@@H]1O2`, the AC35 in test [2] is 2.23 µM.
